Calls of active or inactive are those of the source. No cut-off for these calls is given here. Where a SMILES comes first, the peptide text is derived from it. Bridges are numbered along the chain shown (N, C = ends). Some results are limits rather than exact numbers.

A short description of data set [1]: Thermal stability assessed as compound degradation at 100 degC incubated for 1 hr. In kind it is physicochemical. An outline of the steps:
(§1)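 Peptide heated at 100 °C for 1 h. Intact peptide monitored by UPLC and MS.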

The nature of data set [2]: Thermal stability assessed as compound degradation in presence of chymotrypsin at 37 degC incubated for 4 hrs. In kind it is ADME. Conditions: isolated protein. The method, boiled down: (§2)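 Peptide incubated with chymotrypsin at 37 °C for 4 h. Intact peptide monitored by UPLC and MS.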
In another data set the test system is Aspergillus oryzae. Briefly: Inhibition of Aspergillus oryzae alpha-amylase pre-incubated for 20 mins at 37 degC by bernfeld method. The method, boiled down:
(§3)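 Bernfeld method. Peptide preincubated with α-amylase for 20 min at 37 °C. Hydrolysis started with 1% starch, run 5 min, then stopped with dinitrosalicylic acid color reagent. Absorbance read at 540 nm, with untreated enzyme set as 100%. Enzyme sources: T. molitor larval extract, human saliva, porcine pancreas, A. oryzae.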

Data set [3] deals with Alpha-amylase (Tenebrio molitor) (UniProt P56634). Briefly: (§4) Inhibition of Tenebrio molitor alpha-amylase pre-incubated for 20 mins at 37 degC by bernfeld method. The method, boiled down:
as §3

The target of data set [4] is T1, Pancreatic alpha-amylase (Sus scrofa) (UniProt P00690).
T1 sequence (whole entry): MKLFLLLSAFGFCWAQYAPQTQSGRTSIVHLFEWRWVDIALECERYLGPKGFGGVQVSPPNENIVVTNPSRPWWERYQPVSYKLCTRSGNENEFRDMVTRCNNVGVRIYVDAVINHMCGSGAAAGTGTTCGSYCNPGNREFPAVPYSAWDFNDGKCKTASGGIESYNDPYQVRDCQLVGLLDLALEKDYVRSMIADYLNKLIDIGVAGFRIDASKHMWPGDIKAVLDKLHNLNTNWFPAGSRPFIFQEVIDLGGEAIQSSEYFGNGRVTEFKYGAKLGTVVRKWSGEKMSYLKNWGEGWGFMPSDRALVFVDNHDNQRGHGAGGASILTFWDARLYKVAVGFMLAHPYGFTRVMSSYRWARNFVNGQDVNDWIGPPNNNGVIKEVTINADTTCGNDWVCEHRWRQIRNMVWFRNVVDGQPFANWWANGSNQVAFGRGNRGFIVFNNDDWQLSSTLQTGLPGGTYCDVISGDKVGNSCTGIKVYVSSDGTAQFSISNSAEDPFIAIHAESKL
The data set is described as follows: Inhibition of porcine pancreas alpha-amylase pre-incubated for 20 mins at 37 degC by bernfeld method. The method, boiled down:
as §3

Data set [5] deals with T2, Alpha-amylase 1A (Homo sapiens) (UniProt P0DUB6).
T2 sequence (whole entry): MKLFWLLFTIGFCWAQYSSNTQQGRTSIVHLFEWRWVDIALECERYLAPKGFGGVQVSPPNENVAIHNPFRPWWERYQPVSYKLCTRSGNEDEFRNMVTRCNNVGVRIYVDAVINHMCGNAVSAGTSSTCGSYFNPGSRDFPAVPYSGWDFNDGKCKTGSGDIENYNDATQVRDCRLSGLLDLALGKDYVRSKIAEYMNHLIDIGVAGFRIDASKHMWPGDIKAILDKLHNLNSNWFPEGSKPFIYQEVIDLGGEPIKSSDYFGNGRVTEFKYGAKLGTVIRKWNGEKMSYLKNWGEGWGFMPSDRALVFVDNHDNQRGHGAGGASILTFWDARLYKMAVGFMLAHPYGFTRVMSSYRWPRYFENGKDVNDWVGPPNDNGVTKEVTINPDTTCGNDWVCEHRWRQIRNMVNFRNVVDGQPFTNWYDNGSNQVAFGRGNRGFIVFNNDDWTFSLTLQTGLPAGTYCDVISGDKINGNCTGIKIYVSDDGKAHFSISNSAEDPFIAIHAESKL
The data set is described as follows: Inhibition of alpha-amylase in human saliva pre-incubated for 20 mins at 37 degC by bernfeld method. An outline of the steps:
as §3

A short description of data set [6]: Toxicity against BHK cells assessed as effect on cell viability up to 100 uM by Presto blue reagent based assay. Also noted: species or system Mesocricetus auratus. Conditions: hamster.
A short description of data set [7]: Thermal stability assessed as compound hydrolysis using filly reduced form of compound in presence of chymotrypsin at 37 degC incubated for 4 hrs by UPLC and MS method. In kind it is ADME. To be noted: isolated protein. An outline of the steps: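 Incubated with chymotrypsin at 37 °C for 4 h, then analysed by UPLC and MS.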
Data set [8] in a line: Toxicity against human O type erythrocytes cells assessed as induction of hemolysis up to 100 uM. The class given is cell-based. To be noted: erythrocyte. The method, boiled down: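 Hemolysis tested on human type O erythrocytes at up to 100 μM. Cliotide T4 used as the hemolytic positive control. Absorbance read on a microplate reader.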
Data set [9] can be described thus: Thermal stability assessed as compound remaining at 100 degC incubated for 1 hr by UPLC and MS method. In kind it is physicochemical. To be noted: read-out: Stability. An outline of the steps:
as §1

Another data set has as its system Escherichia coli. Briefly: Antibacterial activity against Escherichia coli up to 100 uM by radial diffusion assay. In kind it is functional, organism-based. An outline of the steps:
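Radial diffusion assay against E. coli, peptide tested up to 100 μM. Positive control: D4R, a broad-spectrum antimicrobial peptide dendrimer made in-house.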

The target of the next data set is Alpha-amylase (Tenebrio molitor, UniProt P56634). The description is as §4. An outline of the steps: as §3
Alpha-amylase, sequence (P56634 whole entry): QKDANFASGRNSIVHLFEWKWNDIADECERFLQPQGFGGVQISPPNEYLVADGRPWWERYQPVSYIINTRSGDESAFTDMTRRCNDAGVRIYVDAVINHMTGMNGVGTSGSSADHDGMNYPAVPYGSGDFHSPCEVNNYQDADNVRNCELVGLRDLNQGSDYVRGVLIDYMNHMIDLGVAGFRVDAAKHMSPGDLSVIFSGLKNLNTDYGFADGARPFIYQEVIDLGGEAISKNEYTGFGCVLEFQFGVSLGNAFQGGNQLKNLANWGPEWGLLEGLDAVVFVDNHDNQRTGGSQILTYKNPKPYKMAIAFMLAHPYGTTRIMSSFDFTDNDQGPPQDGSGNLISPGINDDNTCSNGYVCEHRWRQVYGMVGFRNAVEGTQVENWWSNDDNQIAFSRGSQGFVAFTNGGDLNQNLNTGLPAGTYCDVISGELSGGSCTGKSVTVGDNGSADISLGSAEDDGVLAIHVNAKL
Data set [10] in a line: Toxicity against human HuH7 cells assessed as effect on cell viability up to 100 uM by Presto blue reagent based assay. Conditions: huh-7.
Data set [11] in a line: Thermal stability assessed as compound remaining in presence of chymotrypsin at 37 degC incubated for 4 hrs by UPLC and MS method. To be noted: read-out: Stability. In kind it is ADME. An outline of the steps: as §2
The test system of the next data set is Vero. Briefly: Toxicity against African green monkey Vero cells assessed as effect on cell viability up to 100 uM by Presto blue reagent based assay. Conditions: chlorocebus sabaeus.

Alpha-amylase (Tenebrio molitor), sequence (P56634 whole entry): as above

Consider `CC[C@H](C)[C@@H]1NC(=O)CNC(=O)CNC(=O)[C@H]([C@@H](C)CC)NC(=O)[C@H](C(C)C)NC(=O)[C@@H]2CCCN2C(=O)[C@H](CCC(N)=O)NC(=O)[C@H]([C@@H](C)O)NC(=O)[C@@H]2CSSC[C@@H]3NC(=O)[C@H](Cc4ccc(O)cc4)NC(=O)[C@H](CCC(=O)O)NC(=O)CNC(=O)[C@H](CCCCN)NC(=O)[C@H](CCC(N)=O)NC(=O)[C@H](C)NC(=O)[C@@H](N)CSSC[C@H](NC(=O)[C@H](CSSC[C@@H](C(=O)N[C@@H](C)C(=O)O)NC1=O)NC(=O)[C@H](CCC(N)=O)NC(=O)[C@H](CC(C)C)NC(=O)[C@H](Cc1ccc(O)cc1)NC(=O)[C@H](C(C)C)NC(=O)[C@H](CO)NC3=O)C(=O)N[C@@H](CC(=O)O)C(=O)N1CCC[C@H]1C(=O)N[C@@H](Cc1ccc(O)cc1)C(=O)N[C@@H](Cc1cnc[nH]1)C(=O)N2`, for which the Stability entry in [1] and in data set [2] was “Stable” each time.

Turning to `CC[C@H](C)[C@@H]1NC(=O)CNC(=O)CNC(=O)[C@H]([C@@H](C)CC)NC(=O)[C@H](C(C)C)NC(=O)[C@@H]2CCCN2C(=O)[C@H](CCC(N)=O)NC(=O)[C@H]([C@@H](C)O)NC(=O)[C@@H]2CSSC[C@@H]3NC(=O)[C@H](Cc4ccc(O)cc4)NC(=O)[C@H](CCC(=O)O)NC(=O)CNC(=O)[C@H](CCCCN)NC(=O)[C@H](CCC(N)=O)NC(=O)[C@H](C)NC(=O)[C@@H](N)CSSC[C@H](NC(=O)[C@H](CSSC[C@H](C(=O)N[C@@H](C)C(=O)O)NC1=O)NC(=O)[C@H](CCC(N)=O)NC(=O)[C@H](CC(C)C)NC(=O)[C@H](Cc1ccc(O)cc1)NC(=O)[C@H](C(C)C)NC(=O)[C@H](CO)NC3=O)C(=O)N[C@@H](CC(=O)O)C(=O)N1CCC[C@H]1C(=O)N[C@@H](Cc1ccc(O)cc1)C(=O)N[C@@H](Cc1cnc[nH]1)C(=O)N2`, the inhibition result (in the data set on Aspergillus oryzae; in data set [3]; in [4]; in data set [5]) was “inactive” each time.

As for `CC[C@H](C)[C@@H]1NC(=O)CNC(=O)[C@H](CC(=O)O)NC(=O)[C@@H]2CSSC[C@@H]3NC(=O)[C@H](CC(C)C)NC(=O)[C@H](Cc4c[nH]c5ccccc45)NC(=O)[C@@H]4CCCN4C(=O)[C@H](CC(=O)O)NC(=O)[C@H](CSSC[C@H](N)C(=O)N[C@@H]([C@@H](C)CC)C(=O)N[C@@H](C)C(=O)N[C@@H](Cc4cnc[nH]4)C(=O)N[C@@H](Cc4ccc(O)cc4)C(=O)NCC(=O)N[C@@H](CCCCN)C(=O)N2)NC(=O)[C@H](CSSC[C@@H](C(=O)N[C@@H](CC(C)C)C(=O)O)NC(=O)[C@H](Cc2ccccc2)NC(=O)CNC(=O)[C@H]([C@@H](C)CC)NC(=O)[C@H]([C@@H](C)CC)NC(=O)[C@@H]2CCCN2C(=O)[C@@H]2CCCN2C(=O)[C@H]([C@@H](C)O)NC3=O)NC(=O)[C@H](CCC(N)=O)NC(=O)[C@H](CC(N)=O)NC(=O)[C@H]([C@@H](C)CC)NC1=O` (H-CIAHYGKCDGIINQCCDPWLCTPPIIGFCL-OH; disulfide 1-16, 8-21, 15-29), the inhibition entry (in the data set on Aspergillus oryzae; in data set [4]; in [5]) was “inactive” throughout. For the same compound, the Activity result (in data set [6]; in [8]; in [10]; in the data set with Vero) was “Non-toxic” in each case. Also, the Stability result in data set [7] is “Unstable”; in data set [1] it was “Stable”; in data set [2] it was “Stable”. Besides, the remaining at 1 h in [9] was above 90%. In addition, in the data set with Escherichia coli, the outcome was inactive. Moreover, the inhibition entry in [3] was “Dose-dependent effect”. Besides, the IC50 on Alpha-amylase was determined as 2.6 µM. The remaining at 4 h in data set [11] was above 90%.

What is called IC50 is the concentration that inhibits the measured activity by half.

Source of the values: ChEMBL document CHEMBL3580530, “Allotides: Proline-Rich Cystine Knot α-Amylase Inhibitors from Allamanda cathartica” (J Nat Prod, 2015).
